Measurements taken from ChEMBL document CHEMBL1914360, “Synthesis and anticancer activity of 5'-chloromethylphosphonates of 3'-azido-3'-deoxythymidine (AZT)” (Bioorg Med Chem, 2011).
Values after ≈ are worked out from the molar mass of the structure shown.

How the values were obtained:
[1] = test system: KB; experiment: Cytotoxicity against human KB cells assessed as cell survival after 72 hrs by sulforhodamine B colorimetric assay; format: functional, cell-based
In short: (§1)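 SRB protein-stain assay: KB cells grown in RPMI 1640 and MCF-7 in DMEM, each with 10% FBS, 1% L-glutamine and 1% penicillin/streptomycin, at 37 °C. About 10,000 cells per well were left 24 h, then exposed 72 h to six concentrations ([…]), with DMSO ≤0.1%. Cells were TCA-fixed 1 h at 4 °C and stained 30 min at RT. OD was read at 490 nm, survival taken as % of untreated control, and each experiment run three times.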

[2] = test system: MCF7; experiment: Cytotoxicity against human MCF7 cells assessed as cell survival after 72 hrs by sulforhodamine B colorimetric assay; format: functional, cell-based; settings: MCF7, 72 h; in short: as §1
[3] = test system: Caco-2; experiment: Cytotoxicity against human Caco2 cells at 100 uM; format: cell-based; settings: caco-2, 100 µM
In short: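 Caco-2 monolayers were exposed for 2 h to compound at 100 µM in transport medium (HBSS with 10 mM HEPES, pH 7.4). This served as a pre-check before transport studies. Monolayer integrity was checked by TEER before and after the experiments.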

[4] = Apparent permeability from apical to basolateral side of the human Caco2 cells at 100 uM after 30 mins by HPLC method; format: ADME, cell-based; settings: Caco-2
In short: (§2)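 Caco-2 monolayers grown on polycarbonate membranes (0.4 µm pores) and used 21 days post-seeding; only monolayers with TEER above 800 Ω·cm² were used. Cells washed and pre-incubated 30 min at 37 °C. Compound at 100 µM in HBSS with 10 mM HEPES, pH 7.4, added to the donor side; shaken at 37 °C. Acceptor sampled every 15 min and analysed by HPLC. Papp reported as mean ± SD, n = 3.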

[5] = Apparent permeability from basolateral to apical side of the human Caco2 cells at 100 uM after 30 mins by HPLC method; format: ADME, cell-based; settings: Caco-2; in short: as §2
[6] = Oral bioavailability in human; format: ADME, organism-based; settings: in vivo

bioavailability [6] [%] | Structure (SMILES) | IC50 [1] [µg/mL] | IC50 [2] [µg/mL] | Activity [3] | Papp A→B at 0.5 h, 100 µM [4] [×10⁻⁶ cm/s] | Papp B→A at 0.5 h, 100 µM [5] [×10⁻⁶ cm/s]
– | C=CCNP(=O)(CCl)OC[C@H]1O[C@@H](n2cc(C)c(=O)[nH]c2=O)C[C@@H]1N=[N+]=[N-] (some centres not stated) | 47 (≈ 112 µM) | 34 (≈ 81.2 µM) | – | – | –
– | Cc1cn([C@H]2C[C@H](N=[N+]=[N-])[C@@H](COP(=O)(CCl)NCCc3ccccc3)O2)c(=O)[nH]c1=O (some centres not stated) | > 100 | > 100 | – | – | –
– | CCCCNP(=O)(CCl)OC[C@H]1O[C@@H](n2cc(C)c(=O)[nH]c2=O)C[C@@H]1N=[N+]=[N-] (some centres not stated) | 77 (≈ 177 µM) | 82 (≈ 189 µM) | – | – | –
– | Cc1cn([C@H]2C[C@H](N=[N+]=[N-])[C@@H](COP(=O)(CCl)NCCc3c[nH]c4ccccc34)O2)c(=O)[nH]c1=O (some centres not stated) | 80 (≈ 153 µM) | > 100 | – | – | –
– | CCCNP(=O)(CCl)OC[C@H]1O[C@@H](n2cc(C)c(=O)[nH]c2=O)C[C@@H]1N=[N+]=[N-] (some centres not stated) | 5.8 (≈ 13.8 µM) | 3.7 (≈ 8.79 µM) | Non-toxic | 3.22 | 16.1
– | CCNP(=O)(CCl)OC[C@H]1O[C@@H](n2cc(C)c(=O)[nH]c2=O)C[C@@H]1N=[N+]=[N-] (some centres not stated) | > 100 | > 100 | – | – | –
– | CNP(=O)(CCl)OC[C@H]1O[C@@H](n2cc(C)c(=O)[nH]c2=O)C[C@@H]1N=[N+]=[N-] (some centres not stated) | 52 (≈ 132 µM) | 63.2 (≈ 161 µM) | – | – | –
– | CCN(CC)P(=O)(CCl)OC[C@H]1O[C@@H](n2cc(C)c(=O)[nH]c2=O)C[C@@H]1N=[N+]=[N-] (some centres not stated) | 85 (≈ 195 µM) | 67 (≈ 154 µM) | – | – | –
– | Cc1cn([C@H]2C[C@H](N=[N+]=[N-])[C@@H](COP(=O)(CCl)N(C)C)O2)c(=O)[nH]c1=O (some centres not stated) | 65 (≈ 160 µM) | 22.8 (≈ 56.1 µM) | – | – | –
– | Cc1cn([C@H]2C[C@H](N=[N+]=[N-])[C@@H](COP(=O)(CCl)NC(C)C)O2)c(=O)[nH]c1=O (some centres not stated) | 12.1 (≈ 28.8 µM) | 12.8 (≈ 30.4 µM) | Non-toxic | 3.36 | 18
63 | Cc1cn([C@H]2C[C@H](N=[N+]=[N-])[C@@H](CO)O2)c(=O)[nH]c1=O [ZIDOVUDINE] | 3.12 (≈ 11.7 µM) | 2.6 (≈ 9.73 µM) | – | 2.85 | –
– | Nc1ccn([C@@H]2O[C@H](CO)[C@@H](O)[C@@H]2O)c(=O)n1 [CYTARABINE] | 0.99 (≈ 4.07 µM) | 0.93 (≈ 3.82 µM) | – | – | –
